Laboratory results as given in ChEMBL document CHEMBL1137711, “Design, synthesis, structure-activity relationship and antibacterial activity series of novel imidazo fused quinolone carboxamides” (2009).
Converted amounts (≈) assume the structure as drawn. The source made the active and inactive calls. The rule behind the calls is not given here.

Key:
Assay type in all cases: functional
[1] = tested on: Klebsiella aerogenes; experiment: Antibacterial activity against Klebsiella aerogenes after 24 hrs by broth dilution method
Method in brief: (§1)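 MIC by broth dilution (NCCLS 1982) in nutrient broth, test compound serially diluted across tubes 1–9. Each tube receives 0.5 ml overnight culture. Incubation 37 °C for 24 h, then turbidity read. DMSO as negative control, ciprofloxacin as reference.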

[2] = tested on: Chromobacterium violaceum; experiment: Antibacterial activity against Chromobacterium violaceum after 24 hrs by broth dilution method; method in brief: as §1
[3] = tested on: Staphylococcus aureus; experiment: Antibacterial activity against Staphylococcus aureus after 24 hrs by broth dilution method; method in brief: as §1
[4] = tested on: Lysinibacillus sphaericus; experiment: Antibacterial activity against Bacillus sphaericus after 24 hrs by broth dilution method
Method in brief: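 Broth dilution per NCCLS 1982: test agent serially diluted across tubes 1–9 of sterile nutrient broth; 0.5 ml overnight culture added to each tube; incubated at 37 °C for 24 h, then turbidity read to give the minimum inhibitory concentration. DMSO served as negative control; ciprofloxacin run alongside.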

[5] = tested on: Pseudomonas aeruginosa; experiment: Antibacterial activity against Pseudomonas aeruginosa after 24 hrs by broth dilution method; method in brief: as §1
[6] = tested on: Bacillus subtilis; experiment: Antibacterial activity against Bacillus subtilis after 24 hrs by broth dilution method; method in brief: as §1

SMILES	MIC [1]	MIC [2]	MIC [3]	MIC [4]	MIC [5]	MIC [6]
CNC(=O)c1cn2c(-c3ccc(C)cc3)nc3c(NC)c(F)cc(c1=O)c32	inactive	6.25 µg/mL (≈ 17.2 µM)	12.5 µg/mL (≈ 34.3 µM)	12.5 µg/mL (≈ 34.3 µM)	6.25 µg/mL (≈ 17.2 µM)	25 µg/mL (≈ 68.6 µM)
CNC(=O)c1cn2c(-c3ccc([N+](=O)[O-])cc3)nc3c(NC)c(F)cc(c1=O)c32	inactive	25 µg/mL (≈ 63.2 µM)	12.5 µg/mL (≈ 31.6 µM)	12.5 µg/mL (≈ 31.6 µM)	inactive	12.5 µg/mL (≈ 31.6 µM)
CNC(=O)c1cn2c(-c3ccc(N(C)C)cc3)nc3c(NC)c(F)cc(c1=O)c32	25 µg/mL (≈ 63.5 µM)	12.5 µg/mL (≈ 31.8 µM)	12.5 µg/mL (≈ 31.8 µM)	25 µg/mL (≈ 63.5 µM)	6.25 µg/mL (≈ 15.9 µM)	25 µg/mL (≈ 63.5 µM)
CCc1nc2c3c(cc(F)c2n1C)c(=O)c(C(=O)NC)cn3CC	inactive	inactive	inactive	inactive	inactive	inactive
CNC(=O)c1cn2c(-c3ccc(OC)cc3)nc3c(NC)c(F)cc(c1=O)c32	inactive	25 µg/mL (≈ 65.7 µM)	25 µg/mL (≈ 65.7 µM)	12.5 µg/mL (≈ 32.9 µM)	6.25 µg/mL (≈ 16.4 µM)	12.5 µg/mL (≈ 32.9 µM)
CNC(=O)c1cn2c(-c3ccc(F)cc3)nc3c(NC)c(F)cc(c1=O)c32	inactive	6.25 µg/mL (≈ 17 µM)	25 µg/mL (≈ 67.9 µM)	25 µg/mL (≈ 67.9 µM)	25 µg/mL (≈ 67.9 µM)	25 µg/mL (≈ 67.9 µM)
CNC(=O)c1cn2c(-c3ccc(Cl)cc3)nc3c(NC)c(F)cc(c1=O)c32	inactive	6.25 µg/mL (≈ 16.2 µM)	25 µg/mL (≈ 65 µM)	25 µg/mL (≈ 65 µM)	25 µg/mL (≈ 65 µM)	25 µg/mL (≈ 65 µM)
CNC(=O)c1cn2c(-c3ccco3)nc3c(NC)c(F)cc(c1=O)c32	inactive	6.25 µg/mL (≈ 18.4 µM)	6.25 µg/mL (≈ 18.4 µM)	25 µg/mL (≈ 73.5 µM)	12.5 µg/mL (≈ 36.7 µM)	6.25 µg/mL (≈ 18.4 µM)
CCn1cc(C(=O)NC)c(=O)c2cc(F)c3c(nc(CC(C)C)n3C)c21	12.5 µg/mL (≈ 34.9 µM)	25 µg/mL (≈ 69.8 µM)	inactive	inactive	25 µg/mL (≈ 69.8 µM)	inactive
CCCc1nc2c3c(cc(F)c2n1C)c(=O)c(C(=O)NC)cn3CC	12.5 µg/mL (≈ 36.3 µM)	25 µg/mL (≈ 72.6 µM)	25 µg/mL (≈ 72.6 µM)	50 µg/mL (≈ 145 µM)	25 µg/mL (≈ 72.6 µM)	12.5 µg/mL (≈ 36.3 µM)
CCCCc1nc2c3c(cc(F)c2n1C)c(=O)c(C(=O)NC)cn3CC	25 µg/mL (≈ 69.8 µM)	25 µg/mL (≈ 69.8 µM)	inactive	inactive	12.5 µg/mL (≈ 34.9 µM)	inactive
CNC(=O)c1cn2c(-c3ccccc3)nc3c(NC)c(F)cc(c1=O)c32	inactive	12.5 µg/mL (≈ 35.7 µM)	6.25 µg/mL (≈ 17.8 µM)	25 µg/mL (≈ 71.4 µM)	12.5 µg/mL (≈ 35.7 µM)	12.5 µg/mL (≈ 35.7 µM)
CCCCCCc1nc2c3c(cc(F)c2n1C)c(=O)c(C(=O)NC)cn3CC	50 µg/mL (≈ 129 µM)	25 µg/mL (≈ 64.7 µM)	inactive	inactive	50 µg/mL (≈ 129 µM)	inactive
CCCCCc1nc2c3c(cc(F)c2n1C)c(=O)c(C(=O)NC)cn3CC	12.5 µg/mL (≈ 33.6 µM)	25 µg/mL (≈ 67.1 µM)	25 µg/mL (≈ 67.1 µM)	50 µg/mL (≈ 134 µM)	25 µg/mL (≈ 67.1 µM)	25 µg/mL (≈ 67.1 µM)
CNC(=O)c1cn2c(-c3ccc(O)cc3)nc3c(NC)c(F)cc(c1=O)c32	inactive	25 µg/mL (≈ 68.2 µM)	25 µg/mL (≈ 68.2 µM)	25 µg/mL (≈ 68.2 µM)	inactive	12.5 µg/mL (≈ 34.1 µM)
O=C(O)c1cn(C2CC2)c2cc(N3CCNCC3)c(F)cc2c1=O [CIPROFLOXACIN]	0.78 µg/mL (≈ 2.35 µM)	0.39 µg/mL (≈ 1.18 µM)	0.39 µg/mL (≈ 1.18 µM)	0.78 µg/mL (≈ 2.35 µM)	0.78 µg/mL (≈ 2.35 µM)	0.78 µg/mL (≈ 2.35 µM)
CCn1cc(C(=O)NC)c(=O)c2cc(F)c3c(nc(C(C)C)n3C)c21	50 µg/mL (≈ 145 µM)	12.5 µg/mL (≈ 36.3 µM)	50 µg/mL (≈ 145 µM)	25 µg/mL (≈ 72.6 µM)	50 µg/mL (≈ 145 µM)	12.5 µg/mL (≈ 36.3 µM)
